According to ChEMBL document CHEMBL4028914, “Structure-Based Design of 6-Chloro-4-aminoquinazoline-2-carboxamide Derivatives as Potent and Selective p21-Activated Kinase 4 (PAK4) Inhibitors” (J Med Chem, 2018):

How the values were obtained:
[1] = biological target: T1, Serine/threonine-protein kinase PAK 4 (Homo sapiens, UniProt O96013); test: Binding affinity to biotin-labeled human truncated PAK4 kinase domain by surface plasmon resonance assay
In short: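 Binding to the truncated PAK4 was measured by SPR with multiconcentration kinetic analysis. Kd was taken from a 1:1 binding model fit.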
Target sequence in this assay (O96013 whole entry, the tested form may be a part): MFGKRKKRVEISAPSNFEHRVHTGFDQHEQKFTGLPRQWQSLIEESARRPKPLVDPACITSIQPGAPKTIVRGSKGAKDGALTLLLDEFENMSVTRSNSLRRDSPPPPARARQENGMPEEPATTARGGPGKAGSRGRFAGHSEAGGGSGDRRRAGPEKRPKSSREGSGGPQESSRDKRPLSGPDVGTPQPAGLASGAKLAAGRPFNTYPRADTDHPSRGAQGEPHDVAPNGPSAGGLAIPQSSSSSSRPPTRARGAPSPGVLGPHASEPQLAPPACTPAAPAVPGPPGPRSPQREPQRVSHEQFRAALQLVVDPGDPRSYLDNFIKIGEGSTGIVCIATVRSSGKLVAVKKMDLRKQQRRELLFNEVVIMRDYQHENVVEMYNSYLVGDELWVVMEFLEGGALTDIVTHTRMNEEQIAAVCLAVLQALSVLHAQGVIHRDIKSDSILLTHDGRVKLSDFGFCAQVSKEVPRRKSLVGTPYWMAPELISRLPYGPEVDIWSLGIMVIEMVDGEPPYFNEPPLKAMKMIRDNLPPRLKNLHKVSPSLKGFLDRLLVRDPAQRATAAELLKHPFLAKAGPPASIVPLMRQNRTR

[2] = biological target: T1, Serine/threonine-protein kinase PAK 4; test: Inhibition of human PAK4 kinase domain using coumarin and fluorescein-labeled ser/thr20 peptide as substrate preincubated for 15 mins followed by ATP addition measured after 60 mins by Z'-Lyte assay
Target sequence in this assay (O96013 whole entry, the tested form may be a part): as above

Homo sapiens = species on record: Homo sapiens; test: Selectivity index, ratio of Ki for human PAK1 to Ki for human PAK4
In short: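 Ratio of PAK1 Ki to PAK4 Ki, both taken from the FRET-based Z′-Lyte assay.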

[3] = biological target: T1, Serine/threonine-protein kinase PAK 4; test: Binding affinity to human truncated PAK4 kinase domain assessed as change in melting temperature at 20 uM by SYPRO orange dye based differential scanning fluorimetry
In short: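 Melting-temperature shift of the compound–truncated PAK4 complex was measured by differential scanning fluorimetry, relative to the truncated PAK4 protein alone.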
Target sequence in this assay (O96013 whole entry, looked up, the tested form may be a part): as the sequence (O96013 whole entry, the tested form may be a part) above

[4] = biological target: Serine/threonine-protein kinase PAK 1 (Homo sapiens, UniProt Q13153); test: Inhibition of human PAK1 kinase domain using coumarin and fluorescein-labeled ser/thr19 peptide as substrate preincubated for 15 mins followed by ATP addition measured after 60 mins by Z'-Lyte assay
In short: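 FRET-based Z′-Lyte kinase assay run per the kit instructions. Ki values are the average of at least two duplicate experiments; SEM < ±20%.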

Sequence of Serine/threonine-protein kinase PAK 1 (Q13153 whole entry, the tested form may be a part): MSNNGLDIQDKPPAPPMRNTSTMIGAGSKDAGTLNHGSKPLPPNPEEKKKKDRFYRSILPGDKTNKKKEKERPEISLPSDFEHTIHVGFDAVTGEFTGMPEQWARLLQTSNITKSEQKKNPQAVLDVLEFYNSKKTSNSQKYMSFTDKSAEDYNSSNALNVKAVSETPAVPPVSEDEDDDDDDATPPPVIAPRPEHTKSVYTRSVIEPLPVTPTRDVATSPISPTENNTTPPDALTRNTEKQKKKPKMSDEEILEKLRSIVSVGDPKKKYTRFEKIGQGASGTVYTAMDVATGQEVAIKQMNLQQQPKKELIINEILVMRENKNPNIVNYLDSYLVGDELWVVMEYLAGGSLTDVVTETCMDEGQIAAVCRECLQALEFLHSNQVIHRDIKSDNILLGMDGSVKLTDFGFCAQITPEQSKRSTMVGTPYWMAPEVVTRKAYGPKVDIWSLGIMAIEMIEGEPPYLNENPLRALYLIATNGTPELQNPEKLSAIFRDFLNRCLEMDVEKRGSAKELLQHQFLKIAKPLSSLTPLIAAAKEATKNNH

SMILES	Kd [1] [nM]	Ki [2] [nM]	Ratio Ki (Homo sapiens)	ΔTm [3] [°C]	Ki [4] [nM]
Cc1cc(Nc2nc(C(=O)N3CCOCC3)nc3ccc(Cl)cc23)n[nH]1	1940	2170			
Cn1cnc(Nc2nc(N3CCC(N)CC3)nc3ccc(Cl)cc23)c1	156	710	> 14	0.5	> 10000

These reach a lower Kd [1]. Values come first.

Kd [1] [nM]	Ki [2] [nM]	Ratio Ki (Homo sapiens)	ΔTm [3] [°C]	Ki [4] [nM]	SMILES
43	99	18		1890	Cc1cc(Nc2nc(N3CCC(N)CC3)nc3ccc(Cl)cc23)n[nH]1
6	16	19		288	NC1CCN(c2nc(Nc3cc(C4CC4)[nH]n3)c3cc(Cl)ccc3n2)CC1
66	45	> 222		> 10000	Cc1cc(Nc2nc(C(=O)N3CCNCC3)nc3ccc(Cl)cc23)n[nH]1
